Assay [1] is described as follows: Inhibition of West Nile virus NS2B-NS3 serine protease preincubated for 1 hr before addition of Pyr-RTKR-AMC fluorogenic substrate by measuring fluorescence every 45 seconds for 1 hr by fluorescence assay. In short, it runs like this: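 WNV NS2B/NS3 protease (20 nM) preincubated with varying inhibitor concentrations 1 h at 25 °C in pH 8.0 buffer (10 mM Tris–HCl, 1 mM CHAPS, 20% v/v glycerol). Pyr-RTKR-AMC added to 20 μM final. Fluorescence (ex 355/em 460 nm) read at 37 °C every 45 s for 1 h. Duplicates. IC50 from sigmoidal fit of initial velocity vs log[inhibitor]. Nona-D-Arg-NH2 as positive control.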

The target in assay [2] is Prothrombin (Homo sapiens) (UniProt P00734). As to the kind of experiment: Inhibition of thrombin assessed as fluorescence intensity at 100 uM pretreated for 1 hr before substrate addition measured every 45 seconds for 1 hr. In short, it runs like this: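 Assay run with a commercial AFC thrombin kit. Thrombin (40 nM) incubated with inhibitor 1 h at 25 °C in kit reaction buffer, then AFC substrate added. Fluorescence (ex 380/em 500 nm) read at 25 °C. NAPAP served as positive control.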

Assay [3] can be described thus: Competitive inhibition of West Nile virus NS2B-NS3 serine protease assessed as rate of Pyr-RTKR-AMC hydrolysis every 45 seconds for 1 hr by Lineweaver-Burk plot analysis. In short, it runs like this: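 Inhibitor at 0, 5, 10, 20, 40 and 70 μM preincubated with protease (20 nM) 1 h at 25 °C, pH 8.0 (10 mM Tris–HCl, 1 mM CHAPS, 20% v/v glycerol). Pyr-RTKR-AMC then added at 10–500 μM (seven levels). Hydrolysis followed at 37 °C, ex 355/em 460 nm. Ki from non-linear regression with a competitive inhibition model, alongside a 1/V vs 1/S plot.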

Each structure is given as a SMILES string. Calls of active or inactive are those of the source. No cut-off for these calls is given here.

Consider `N=C(N)NC1CCC(NC(=O)[C@H](CCCCN)NC(=O)[C@H](CCCCN)NC(=O)Cc2ccc(-c3ccccc3)cc2)CC1` (stereo partly drawn), for which, in assay [1], the IC50 is over 100 µM.
`CC(=O)N[C@@H](CCCCN)C(=O)N[C@@H](CCCCN)C(=O)NCCCCNC(=N)N`: the IC50 in assay [1] turned out to be 18.2 µM. Further, the result in assay [2] was inactive.
On to `N=C(N)NCCCNC(=O)[C@H](CCCCN)NC(=O)[C@H](CCCCN)NC(=O)Cc1ccc(-c2ccccc2)cc1`, for which, in assay [1], the IC50 is over 100 µM.
The same measure, in the same setting: the same measure for `N=C(N)NCCCCCNC(=O)[C@H](CCCCN)NC(=O)[C@H](CCCCN)NC(=O)Cc1ccc(-c2ccccc2)cc1`: over 100 µM.
In assay [1], `N=C(N)NCCCCNC(=O)[C@H](CCCCN)NC(=O)[C@H](CCCCN)NC(=O)Cc1ccc(-c2ccccc2)cc1` had an IC50 of 4.7 µM. The inhibition constant (Ki) in assay [3] turned out to be 2050 nM. Besides, the outcome in assay [2] was inactive.
Consider `N=C(N)NCC1CCN(C(=O)[C@H](CCCCN)NC(=O)[C@H](CCCCN)NC(=O)Cc2ccc(-c3ccccc3)cc2)CC1`, for which the IC50 in assay [1] is over 100 µM.
Still for that read-out and setting: the same measure for `N=C(N)NC[C@@H]1CCN(C(=O)[C@H](CCCCN)NC(=O)[C@H](CCCCN)NC(=O)Cc2ccc(-c3ccccc3)cc2)C1`: 20 µM; for `N=C(N)NCCNC(=O)[C@H](CCCCN)NC(=O)[C@H](CCCCN)NC(=O)Cc1ccc(-c2ccccc2)cc1`: over 100 µM; for `N=C(N)NC/C=C/CNC(=O)[C@H](CCCCN)NC(=O)[C@H](CCCCN)NC(=O)Cc1ccc(-c2ccccc2)cc1`: 61.2 µM.
On the same count and under the same terms, the same measure for `N=C(N)NC[C@H]1CCN(C(=O)[C@H](CCCCN)NC(=O)[C@H](CCCCN)NC(=O)Cc2ccc(-c3ccccc3)cc2)C1`: over 100 µM.

For orientation: IC50 means the concentration at which inhibition is half-maximal. A higher IC50 goes with weaker potency in that assay. As usually defined, the Ki is a dissociation constant, usually derived from enzyme kinetics or from competition with a known ligand.
